Laboratory results published in ChEMBL document CHEMBL1671620, “Mutations in the fks1 gene in Candida albicans, C. tropicalis, and C. krusei correlate with elevated caspofungin MICs uncovered in AM3 medium using the method of the European Committee on Antibiotic Susceptibility Testing” (2008).
≈ marks a conversion by molar mass, not a printed value.

Assays:
Candida albicans [1] = assay: Antifungal activity against Candida albicans isolate 20 harboring 1,3-beta-glucan synthase HS1 point mutant grown on RPMI media after 24 hrs by EUCAST microdilution method; details: isolate 20, 24 h
Candida albicans [2] = assay: Antifungal activity against Candida albicans isolate 5 expressing wild type 1,3-beta-glucan synthase grown on AM3 media after 48 hrs by EUCAST microdilution method; type: functional; details: isolate 5, 24 h, in the assay text read “after 24 hrs” for “after 48 hrs”
Procedure, shortened: (§1)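 EUCAST (AFST-EUCAST) broth microdilution with caspofungin at 0.015 to 8 μg/ml final, in AM3 with glucose added to 2% final. Final inoculum was 10⁵ yeast cells/ml, with microplates prepared in batches and stored at −20°C. Plates were incubated at 35°C in humid ambient air and read spectrophotometrically after shaking at 24 h and 48 h. MIC was ≥50% growth reduction versus drug-free well; 90% end point also read at both times.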

Candida tropicalis [3] = assay: Antifungal activity against Candida tropicalis ATCC 750 expressing wild type 1,3-beta-glucan synthase grown on AM3 media after 48 hrs by EUCAST microdilution method; type: functional; details: ATCC 750, 24 h, in the assay text read “24 hrs” for “48 hrs”
Procedure, shortened: as §1

Candida tropicalis [4] = assay: Antifungal activity against Candida tropicalis isolate 1 expressing wild type 1,3-beta-glucan synthase grown on RPMI media after 24 hrs by EUCAST microdilution method; details: isolate 1, 24 h
Candida albicans [5] = assay: Antifungal activity against Candida albicans isolate 24 harboring 1,3-beta-glucan synthase HS1 point mutant grown on AM3 media after 24 hrs by EUCAST microdilution method; details: isolate 24, 24 h
Candida albicans [6] = assay: Antifungal activity against Candida albicans isolate 12 expressing wild type 1,3-beta-glucan synthase grown on RPMI media after 24 hrs by EUCAST microdilution method; details: isolate 12, 24 h
Candida albicans [7] = assay: Antifungal activity against Candida albicans isolate 18 expressing wild type 1,3-beta-glucan synthase grown on AM3 media after 24 hrs by EUCAST microdilution method; details: isolate 18, 24 h
Candida albicans [8] = assay: Antifungal activity against Candida albicans isolate 15 expressing wild type 1,3-beta-glucan synthase grown on AM3 media after 48 hrs by EUCAST microdilution method; type: functional; details: isolate 15, 24 h, in the assay text read “24 hrs” for “48 hrs”
Procedure, shortened: as §1

Candida albicans [9] = assay: Antifungal activity against Candida albicans isolate 21 harboring 1,3-beta-glucan synthase HS1 point mutant grown on RPMI media after 24 hrs by EUCAST microdilution method; details: isolate 21, 24 h
Candida tropicalis [10] = assay: Antifungal activity against Candida tropicalis isolate 2 harboring 1,3-beta-glucan synthase HS1 point mutant grown on RPMI media after 24 hrs by EUCAST microdilution method; details: isolate 2, 24 h

Q: How did the MIC (Candida albicans [1]) turn out when `CC[C@H](C)C[C@H](C)CCCCCCCCC(=O)N[C@H]1C[C@@H](O)[C@@H](NCCN)NC(=O)[C@@H]2[C@@H](O)CCN2C(=O)[C@H]([C@H](O)CCN)NC(=O)[C@H]([C@H](O)[C@@H](O)c2ccc(O)cc2)NC(=O)[C@@H]2C[C@@H](O)CN2C(=O)[C@H]([C@@H](C)O)NC1=O` [CASPOFUNGIN] was run?
A: 2 µg/mL (≈ 1.83 µM)

Q: What about the MIC (Candida albicans [2]) of the same compound?
A: 0.03 µg/mL (≈ 0.0274 µM)

Q: And the MIC (Candida tropicalis [3])?
A: 0.06 µg/mL (≈ 0.0549 µM)

Q: What about the MIC (Candida tropicalis [4]) of the same compound?
A: 2 µg/mL (≈ 1.83 µM)

Q: And the MIC (Candida albicans [5])?
A: 16 µg/mL (≈ 14.6 µM)

Q: What about the MIC (Candida albicans [6]) of the same compound?
A: 0.5 µg/mL (≈ 0.457 µM)

Q: What about the MIC (Candida albicans [7]) of the same compound?
A: 0.015 µg/mL (≈ 0.0137 µM)

Q: What about the MIC (Candida albicans [8]) of the same compound?
A: 0.03 µg/mL (≈ 0.0274 µM)

Q: What about the MIC (Candida albicans [9]) of the same compound?
A: 2 µg/mL (≈ 1.83 µM)

Q: And the MIC (Candida tropicalis [10])?
A: 2 µg/mL (≈ 1.83 µM)
